# Reference: ChEMBL document CHEMBL1817625, “Synthesis of pheophorbide-a conjugates with anticancer drugs as potential cancer diagnostic and therapeutic agents” (Bioorg Med Chem, 2011)
# Active and inactive are the calls of the source. No cut-off for these calls is given here.
# Experiments:
# AT84 = assay: Cytotoxicity against mouse AT84 cells assessed as inhibition of cell growth at 10 uM after 3 days by SRB assay; type: functional, cell-based
# Method in brief: (§1)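 Cells were grown in RPMI 1640 with 10% FBS and antibiotic–antimycotic at 37 °C, 5% CO2, and trypsin/EDTA-detached. They were seeded at 50,000 cells/mL and exposed to 10 µM compound for 3 days. For SRB staining, cells were fixed cold for 1 h, stained 1 h at room temperature, washed with 1% acetic acid and solubilized in 10 mM Tris. A515 was read; means of four duplicates were expressed as % of solvent-treated control.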
# MCF7 = assay: Cytotoxicity against human MCF7 cells assessed as inhibition of cell growth at 10 uM after 3 days by SRB assay; type: functional, cell-based
# Method in brief: (§2)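 Cells were kept at 37 °C in 5% CO2, HeLa in DMEM and MCF7 in RPMI 1640, each with 10% FBS. They were seeded at 50,000 cells/mL in 96-well plates, exposed to 10 µM compound for 3 days, then fixed in the cold for 1 h. Staining was SRB for 1 h at room temperature with 1% acetic acid washes. Bound dye was released in 10 mM Tris and read at 515 nm. Values are means of four duplicated samples, as a percentage of solvent-treated control.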
# HeLa [1] = assay: Cytotoxicity against human HeLa cells assessed as inhibition of cell growth at 10 uM after 3 days by SRB assay; type: functional, cell-based; method in brief: as §2
# U-87MG ATCC = assay: Cytotoxicity against human U87MG cells assessed as inhibition of cell growth at 10 uM after 3 days by SRB assay; type: functional, cell-based; method in brief: as §1
# KB = assay: Cytotoxicity against human KB cells assessed as inhibition of cell growth at 10 uM after 3 days by SRB assay; type: functional, cell-based; method in brief: as §1
# YD-10B = assay: Cytotoxicity against human YD-10B cells assessed as inhibition of cell growth at 10 uM after 3 days by SRB assay; type: functional, cell-based
# Method in brief: (§3)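 Cultures were kept in DMEM with 10% FBS and antibiotic–antimycotic at 37 °C, 5% CO2, and detached with trypsin/EDTA. Cells were plated at 50,000 cells/mL and treated with 10 µM compound for 3 days. SRB staining: 1 h cold fixation, 1 h room-temperature stain, 1% acetic acid washes, 10 mM Tris release. A515 was read; the mean of four duplicates was given as % of solvent-treated control.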
# A549 = assay: Cytotoxicity against human A549 cells assessed as inhibition of cell growth at 10 uM after 3 days by SRB assay; type: functional, cell-based; method in brief: as §3
# HepG2 = assay: Cytotoxicity against human HepG2 cells assessed as inhibition of cell growth at 10 uM after 3 days by SRB assay; type: functional, cell-based; method in brief: as §3
# SK-OV-3 = assay: Cytotoxicity against human SKOV3 cells assessed as inhibition of cell growth at 10 uM after 3 days by SRB assay; type: functional, cell-based; method in brief: as §1
# HCT-116 = assay: Cytotoxicity against human HCT116 cells assessed as inhibition of cell growth at 10 uM after 3 days by SRB assay; type: functional, cell-based; method in brief: as §1
# PC-3 = assay: Cytotoxicity against human PC3 cells assessed as inhibition of cell growth at 10 uM after 3 days by SRB assay; type: functional, cell-based; method in brief: as §1
# HeLa [2] = assay: Cellular uptake in human HeLa cells at 10 uM after 48 hrs by confocal microscopic analysis; type: ADME, cell-based
# Method in brief: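 HeLa cells were seeded in slide dishes in RPMI 1640 overnight. They were then exposed to 10 µM compound in complete medium for 48 h under 95% air/5% CO2 and washed three times with PBS. Confocal imaging used 440 nm excitation, collecting 575–600 nm emission (doxorubicin channel) and 655–755 nm emission (pheophorbide-a channel).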
Drug uptake (HeLa [2]),Compound,growth inhibition (GI) (AT84),growth inhibition (GI) (MCF7),growth inhibition (GI) (HeLa [1]),growth inhibition (GI) (U-87MG ATCC),growth inhibition (GI) (KB),growth inhibition (GI) (YD-10B),growth inhibition (GI) (A549),growth inhibition (GI) (HepG2),growth inhibition (GI) (SK-OV-3),growth inhibition (GI) (HCT-116),growth inhibition (GI) (PC-3)
Active,C=Cc1c(C)c2cc3nc(c4c5[nH]c(cc6nc(cc1[nH]2)C(C)=C6CC)c(C)c5C(=O)[C@@H]4C(=O)OC)[C@@H](CCC(=O)Oc1ccccc1/C=C/C(=O)N[C@@H]1C[C@@H](O[C@H]2C[C@](O)(C(=O)CO)Cc4c(O)c5c(c(O)c42)C(=O)c2c(OC)cccc2C5=O)O[C@H](C)[C@@H]1O)[C@@H]3C,Active,Active,Active,Active,Active,Active,Active,Active,Active,Active,Active
–,C=Cc1c(C)c2cc3nc(c4c5[nH]c(cc6nc(cc1[nH]2)C(C)=C6CC)c(C)c5C(=O)[C@@H]4C(=O)OC)[C@@H](CCC(=O)O[C@@H](C(=O)O[C@H]1C[C@@]2(O)[C@@H](OC(=O)c4ccccc4)[C@@H]4[C@]5(OC(C)=O)CO[C@@H]5C[C@H](O)[C@@]4(C)C(=O)[C@H](OC(C)=O)C(=C1C)C2(C)C)[C@@H](NC(=O)c1ccccc1)c1ccccc1)[C@@H]3C,–,Active,Active,–,Active,Active,–,–,–,–,–
Active,C=Cc1c(C)c2cc3nc(c4c5[nH]c(cc6nc(cc1[nH]2)C(C)=C6CC)c(C)c5C(=O)[C@@H]4C(=O)OC)[C@@H](CCC(=O)Nc1ccc(COC(=O)N[C@@H]2C[C@@H](O[C@H]4C[C@](O)(C(=O)CO)Cc5c(O)c6c(c(O)c54)C(=O)c4c(OC)cccc4C6=O)O[C@H](C)[C@@H]2O)cc1)[C@@H]3C,Active,Active,Active,Active,Active,Active,Active,Active,Active,Active,Active
Active,COc1cccc2c1C(=O)c1c(O)c3c(c(O)c1C2=O)C[C@@](O)(C(=O)CO)C[C@@H]3O[C@H]1C[C@H](N)[C@H](O)[C@H](C)O1 [DOXORUBICIN],–,–,–,–,–,–,–,–,–,–,–
Active,C=Cc1c(C)c2cc3nc(c4c5[nH]c(cc6nc(cc1[nH]2)C(C)=C6CC)c(C)c5C(=O)[C@@H]4C(=O)OC)[C@@H](CCC(=O)O)[C@@H]3C [PHEOPHORBIDE A],–,–,–,–,–,–,–,–,–,–,–

Compound,Drug uptake (HeLa [2]),growth inhibition (GI) (AT84),growth inhibition (GI) (MCF7),growth inhibition (GI) (HeLa [1]),growth inhibition (GI) (U-87MG ATCC),growth inhibition (GI) (KB),growth inhibition (GI) (YD-10B),growth inhibition (GI) (A549),growth inhibition (GI) (HepG2),growth inhibition (GI) (SK-OV-3),growth inhibition (GI) (HCT-116),growth inhibition (GI) (PC-3)
C=Cc1c(C)c2cc3nc(c4c5[nH]c(cc6nc(cc1[nH]2)C(C)=C6CC)c(C)c5C(=O)[C@@H]4C(=O)OC)[C@@H](CCC(=O)N[C@@H]1C[C@@H](O[C@H]2C[C@](O)(C(=O)CO)Cc4c(O)c5c(c(O)c42)C(=O)c2c(OC)cccc2C5=O)O[C@H](C)[C@@H]1O)[C@@H]3C,Active,Active,Active,Active,Active,–,–,–,–,–,–,–
